A selection: hits, their analogues and other compounds. The true share with any hit is near 2.2%.
FN deposit inh – fibronectin deposition inhibition; 0.086% of 350,000 active; AH1F fibroblasts, Alexa488-fibronectin deposition fluorescence, overnight; inhibition, % at 12.6 µM; AID 743247;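 active = mean inhibition across replicates of 30% or more, regardless of how many single replicates reach that level; inconclusive = mean under 30% yet at least half of replicates reach 30%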;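 note: positive control wells lacked labelled fibronectin entirely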
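Material: AH1F fibroblast monolayer depositing Alexa488-labelled fibronectin into matrix / Amount: 10000 AH1F cells per well / Signal: fluorescence 485/525 nm / Medium: DMEM, 2% serum / Compound: single dose, pinned / Incubation: 1 h cell adhesion before compound, then overnight fibronectin incubation / Reagent: Alexa488-FN, 24 nM final / Read-out: inhibition of fibronectin deposition signal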
ERAP1 HTS inh – blocks human ERAP1 aminopeptidase activity | Q9NZ08 | recombinant ERAP1, Leu-AMC fluorescence, 60 min | inhibition, % at 10.7 µM | 0.15% of 340,000 active | AID 652197;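 active = mean replicate inhibition of at least 30%, or all replicates individually reaching that 30% level; inactive = mean below 30% and not every replicate reaching it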;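 note: 0% = neutral control wells and 100% = L-leucinethiol positive control wells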
PGC1a acetyl inh – modulators of PGC1a acetylation; U2OS PGC1a acetylation, AlphaScreen anti-acetyl-lysine; with virally co-expressed GCN5 acetyltransferase; inhibition, % at 15.6 µM; 0.17% of 350,000 active; AID 651687;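 active = every replicate shows inhibition of at least 40%; inconclusive = mean inhibition at least 40% but some replicate below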;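 note: 0% = neutral control wells and 100% = positive control wells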
SIRT5 block – blocks human SIRT5 desuccinylation of peptide. Purified SirT5, succinyl-peptide AMC, trypsin-coupled fluorescence. inhibition, % at 15 µM. AID 652115. 1.1% of 330,000 active. Q9NXA8; in the data active = inhibition above about 15%; inconclusive = no clear call, values can overlap the other calls
Target sequence (Q9NXA8 whole entry, looked up): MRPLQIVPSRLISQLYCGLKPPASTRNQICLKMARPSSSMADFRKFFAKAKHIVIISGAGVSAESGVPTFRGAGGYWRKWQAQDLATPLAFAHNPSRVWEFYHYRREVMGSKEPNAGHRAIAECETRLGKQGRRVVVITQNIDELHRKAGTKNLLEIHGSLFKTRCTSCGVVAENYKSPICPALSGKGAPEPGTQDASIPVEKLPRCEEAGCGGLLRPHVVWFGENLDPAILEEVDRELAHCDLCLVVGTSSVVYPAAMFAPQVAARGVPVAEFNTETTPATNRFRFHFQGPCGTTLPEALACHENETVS
FGF22 binding – binders of recombinant human FGF22 by thermal shift | 1.5% of 340,000 active | activity (Tm shift, normalised), % at 9.99 µM | SYPRO orange fluorescence; percent of sucrose octasulfate shift, DMSO zero;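 active = mean Tm shift, scaled 0 neutral to 100 positive control, at about 1.3% or above, every replicate too, limit read from the data; inconclusive = no clear call, values can overlap the other calls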
Target sequence (Q9HCT0 whole entry, looked up): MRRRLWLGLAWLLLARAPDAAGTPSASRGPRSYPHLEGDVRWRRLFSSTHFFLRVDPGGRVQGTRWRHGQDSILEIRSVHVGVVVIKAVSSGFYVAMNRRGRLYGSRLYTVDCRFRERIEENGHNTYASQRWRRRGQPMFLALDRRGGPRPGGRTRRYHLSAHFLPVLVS
An asterisk follows results filed as active; ? = inconclusive; · = no result given; ! = a repeat was not active.

SMILES	FN deposit inh	ERAP1 HTS inh	PGC1a acetyl inh	SIRT5 block	FGF22 binding
COc1ccc(CN(C)C[C@H]2Oc3ccc(NS(=O)(=O)c4ccccc4)cc3C(=O)N([C@@H](C)CO)C[C@@H]2C)cc1	·	0	0	1	0
COc1ccc(NC(=O)/C=C/c2ccco2)cn1	-1	0	0	1	0
COc1cc(/C=C2\C(=N)N3N=C(S(C)(=O)=O)SC3=NC2=O)cc(OC)c1OCCOc1ccc(C)cc1	-1	9	·	20*	1.7*
CN1CCN(C(=O)c2cccc(-c3cnc4cnc(-c5ccccc5Oc5ccccc5)cn34)c2)CC1	40*	1	·	-17	0
C[C@H](O)C#Cc1ccc2c(c1)O[C@@H](CN(C)C)[C@H](C)CN([C@H](C)CO)S2(=O)=O	48*	-1	-1	-5	0
CCC(=O)N(C)C[C@@H]1Oc2ncc(-c3ccccc3F)cc2C(=O)N([C@H](C)CO)C[C@H]1C	-5	-1	-6	-1	0
CCCC#Cc1ccc2c(c1)O[C@H](CN(C)Cc1ccccc1)[C@@H](C)CN([C@@H](C)CO)S2(=O)=O	7	·	0	·	·
CCOc1ccc(N(CC(=O)Nc2ccccc2OC)S(=O)(=O)c2ccccc2)cc1	-16	-1	88*	-1	0
COc1ccc(CCNC(=O)C(NC(=O)OCc2ccccc2)C(C)C)cc1OC (stereo not given)	-4	6	·	-3	0
CCC1CCCCN1S(=O)(=O)c1ccc(NC(=O)c2nc(S(C)(=O)=O)ncc2Cl)cc1 (stereo not given)	39*	1	·	-2	0
O=C(CSc1nnc(COc2ccc(Br)cc2)o1)N1CCOCC1	-12	-5	·	-4	0
COC(=O)c1sc2cc([N+](=O)[O-])cc(SCC(C)C)c2c1N	-9	0	·	2	44*
C[C@H]1CN([C@@H](C)CO)C(=O)c2cc(C#Cc3ccncc3)cnc2O[C@@H]1CN(C)Cc1ccncc1	-11	·	-4	·	·
C[C@H]1CN([C@@H](C)CO)C(=O)CCCn2nncc2CO[C@@H]1CN(C)C(=O)Nc1ccccc1	-20	-1	?	28*	0
CCOc1ccc(-c2nc(S(=O)(=O)c3ccccc3)c(N3CCOCC3)o2)cc1	-1	4	·	-7	0
COc1ccc(NC(=O)Nc2ccc3c(c2)CC(=O)N([C@@H](C)CO)C[C@@H](C)[C@@H](CN(C)C(=O)Nc2ccc(C(F)(F)F)cc2)O3)cc1	·	·	2	·	0
O=C(c1ccccc1)N(CCCl)C(=O)N(CCCl)C(=O)c1ccccc1	7	-2	·	-3	0
O=C(O)COc1ccc(/C=C2/SC(=S)N(Cc3ccccc3)C2=O)cc1	0	0	72*	10	0
C[C@@H]1CN([C@@H](C)CO)S(=O)(=O)c2ccc(C#CC3CCCCC3)cc2O[C@H]1CN(C)Cc1cccnc1	·	·	?	13	0
Cc1ccccc1NC(=O)COC(=O)CCC(=O)c1cccs1	3	-2	·	15*	1
COCc1cn(CC[C@H]2CC[C@H](NC(=O)Nc3ccc(C(F)(F)F)cc3)[C@@H](CO)O2)nn1	6	1	2	1	0
Cc1ccccc1/C=C/C(=O)c1ccc([N+](=O)[O-])o1	42*	3	·	1	0
CC(C)(C)NC(=O)c1ccc(Sc2ccccc2)c([N+](=O)[O-])c1	·	·	81*	·	·
O=C(O)c1ccccc1-c1c2cc(I)c(=O)c(I)c-2oc2c(I)c(O)c(I)cc12	-2	106*	-16	29*	0
CCc1ccc(C(=O)NNC(=S)Nc2ccc(S(N)(=O)=O)cc2)s1	-2	-2	0	3	1.8*
SMILES	FN deposit inh	ERAP1 HTS inh	PGC1a acetyl inh	SIRT5 block	FGF22 binding
COc1cccc(CN2[C@@H](CO)[C@H](c3ccccc3)C23CN(C(=O)C2CCCC2)C3)c1	0	0	7	26*	·
O=C1C(Cl)=C(O)C2(Cl)C(Cl)=C(Cl)C12Cl (stereo not given)	-2	5	-15	6	1.4*
CC(C)C(=O)Nc1ccc2c(c1)C(=O)N(C)[C@@H]1CC[C@@H](CC(=O)N[C@H](C)c3ccccc3)O[C@@H]1CO2	-4	·	2	·	0
CC[C@@]1(C(=O)OC)N[C@H](CN(C)C(=O)c2ccccc2)[C@@H]2C(=O)N(C)C(=O)[C@@H]21	2	-1	·	·	43*
O=C(CCN1C(=O)C2CC=CCC2C1=O)Nc1cccc(S(=O)(=O)N2CCCCC2)c1 (stereo not given)	3	2	3	-5	0
CC(C)C(c1nnnn1Cc1ccco1)N1CCN(c2nc3ccccc3s2)CC1 (stereo not given)	39*	·	-3	·	·
O=C(CCNc1n[nH]c(=O)[nH]c1=O)N/N=C/c1ccccc1Br	-17	3	·	1	44*
O=C(NCc1ccc(F)cc1)[C@@H]1[C@@H](CO)[C@@H]2Cn3c(cccc3=O)[C@@H]2N1Cc1ccccn1	·	2	4	1	0
COc1ccccc1NC(=O)N[C@@H]1C=C[C@@H](CC(=O)N[C@@H](C)c2ccccc2)O[C@H]1CO	0	-2	-10	0	0
CC(C)COCC(O)CC(Cc1ccccc1)C(=O)NN (stereo not given)	·	2	4	2	43*
CCCNC(=O)Nc1ccc2c(c1)C(=O)N(C)C[C@@H](OC)[C@@H](C)CN(Cc1ccccc1)[C@H](C)CO2	-9	·	-22	·	·
COC(=O)C1CN(C(=O)COc2ccc(C)c(C)c2)c2ccccc2O1 (stereo not given)	5	-6	·	0	0
COc1ccc(-c2nnc(SCCC(=O)O)n2C)cc1OC	·	·	9	·	·
